# Laboratory results taken from PubChem BioAssay AID651938 (NMMLSC, 2012).
# Molecular target: Fluorogen activating protein scFv HL1.1-TO1 (AM2.2, synthetic construct)
# Test: competition with TO1-2p for soluble AM2.2 – biochemical, soluble FAP, fluorescence competition, artefact control for beta2AR internalization ligand project, dose response (AID 651938)
# Settings: Soluble FAP AM2.2 with TO1-2p fluorogen
# Summary of the method: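 System: soluble purified FAP AM2.2; also added: TO1-2p fluorogen, 10× Kd; compound dosing: serial dilution series, water-diluted DMSO stocks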
row,EC50,Structure (SMILES)
1,19.8 µM,Cc1ccc(S(=O)(=O)N(C)CC(=O)N2CCN(c3ccccn3)CC2)cc1
2,2.73 µM,CN(CC(=O)N1CCN(c2ccccn2)CC1)S(=O)(=O)c1ccc(Cl)cc1
